Screening results as filed in PubChem BioAssay.
An excerpt weighted towards active compounds, which were near 2.5% of everything screened.
TRPC6 activator: mouse TRPC6 channel activators, primary screen, cell-based, HEK293, membrane potential dye | Short transient receptor potential channel 6 (Mus musculus), Q61143 | HEK293-TRPC6 membrane potential dye fluorescence; stronger effect = higher value | B-score at 10 µM | 0.13% of 310,000 active | AID 2550, 2010;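 active = B-score of the integrated fluorescence ratio above library mean plus 3 SD, and starting fluorescence ratio within library mean plus 5 SD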;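 also: higher score means more depolarization so channel activation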
Platelet DG rel: inhibitors of platelet dense granule secretion, primary screen, cell-based, MLPCN, human platelets | human platelet-rich plasma, SFLLRN dense granule ATP release, luminescence | inhibition, %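 (compounds screened at 7.5 µM in platelet-rich plasma)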 | 0.22% of 300,000 active;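 active = mean replicate score, as percent of positive control, at or above 50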
TRPC6 inh: mouse TRPC6 channel inhibitors, primary screen, cell-based, HEK293, membrane potential dye; Short transient receptor potential channel 6 (Mus musculus), Q61143; ACh-evoked depolarization; stronger effect = lower value; B-score at 10 µM; 1.1% of 310,000 active;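 active = B-score under library mean minus 3 SD, initial fluorescence not abnormally high, positive integrated signal ratio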;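 also: B-score derived from integrated fluorescence ratio over the kinetic read; more negative B-score means stronger inhibition of depolarization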
TRPC4 PAM: positive allosteric modulators of TRPC4, primary screen, cell-based, mouse TRPC4beta, HEK293 mu-opioid, Fluo-4 calcium; 0.42% of 310,000 active; DAMGO EC20, Fluo-4 Ca2+ flux; stronger effect = higher value; B-score at 10 µM; AID 2227, 2009; Short transient receptor potential channel 4 (Mus musculus), Q9QUQ5;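 active = B-score of calcium response area above 5 SD of library B-scores, with initial fluorescence ratio within 5 SD of library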;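 also: B-score of integrated fluorescence ratio over time as area under calcium response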
Target sequence (Q9QUQ5 whole entry, looked up): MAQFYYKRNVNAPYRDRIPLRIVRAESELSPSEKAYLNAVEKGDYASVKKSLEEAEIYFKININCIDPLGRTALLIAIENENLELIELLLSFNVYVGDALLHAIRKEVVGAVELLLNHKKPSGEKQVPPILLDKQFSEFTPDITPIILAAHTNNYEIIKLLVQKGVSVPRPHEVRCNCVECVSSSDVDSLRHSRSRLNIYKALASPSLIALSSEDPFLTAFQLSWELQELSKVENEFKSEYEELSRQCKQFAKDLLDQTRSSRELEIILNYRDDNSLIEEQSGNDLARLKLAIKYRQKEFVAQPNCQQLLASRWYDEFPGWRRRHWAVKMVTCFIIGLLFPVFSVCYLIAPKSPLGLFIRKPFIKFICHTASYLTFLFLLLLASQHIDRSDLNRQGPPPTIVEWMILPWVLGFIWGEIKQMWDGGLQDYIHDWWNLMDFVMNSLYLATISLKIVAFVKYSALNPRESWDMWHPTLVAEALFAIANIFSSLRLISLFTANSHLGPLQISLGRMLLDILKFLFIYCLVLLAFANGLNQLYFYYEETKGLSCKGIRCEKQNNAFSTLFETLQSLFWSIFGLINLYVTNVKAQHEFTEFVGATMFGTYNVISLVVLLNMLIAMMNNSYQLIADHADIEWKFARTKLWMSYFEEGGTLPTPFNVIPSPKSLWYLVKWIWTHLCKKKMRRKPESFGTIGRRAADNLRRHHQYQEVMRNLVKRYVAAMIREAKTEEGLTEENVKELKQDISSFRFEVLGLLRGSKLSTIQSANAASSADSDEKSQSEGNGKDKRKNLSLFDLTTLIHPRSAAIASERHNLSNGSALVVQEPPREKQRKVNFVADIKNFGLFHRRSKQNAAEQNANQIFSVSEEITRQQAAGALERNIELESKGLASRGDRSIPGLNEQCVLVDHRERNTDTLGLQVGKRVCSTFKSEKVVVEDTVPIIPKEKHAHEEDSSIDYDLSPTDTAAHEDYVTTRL
TRPC4 agonist: activators of mouse TRPC4 channel, primary screen, Fluo4 calcium, HEK293 TRPC4beta/mu-opioid cells; Short transient receptor potential channel 4 (Mus musculus), Q9QUQ5; AID 2237, 2010; 0.49% of 310,000 active; B-score at 10 µM; Fluo4 calcium fluorescence; stronger effect = higher value;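 active = B-score above 5 SD of library B-scores, and initial fluorescence ratio not above library mean plus 5 SD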;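 also: positive B-score marks a calcium rise read as TRPC4 activation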
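Material: TRPC4beta and mu-opioid receptor HEK293 stable cells | Incubation: 45 min room-temperature Fluo4 loading, 110 s read | Detection: Kinetic Fluo4 calcium fluorescence | Measure: Integrated baseline-normalised fluorescence ratio, converted to per-well B score | Benchmarks: Low control buffer alone, high control maximal DAMGO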
TRPC4 block: inhibitors of mouse TRPC4 channel, primary screen, Fluo4 calcium, HEK293 TRPC4beta/mu-opioid cells. Short transient receptor potential channel 4 (Mus musculus), Q9QUQ5. DAMGO-evoked Fluo4 calcium flux; stronger effect = lower value. B-score at 10 µM. 0.39% of 300,000 active;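 active = B-score over 3 SD under the library average, no early fluorescence shift, positive overall ratio signal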
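Material: HEK293 cells with stable TRPC4beta plus mu-opioid receptor expression / Probe or stimulus: DAMGO in two steps, submaximal then maximal / Compound: single concentration per test compound / Technique: kinetic Fluo4 fluorescence imaging of calcium influx / Read-out: per-well B score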
TRPC4 spec 2: mouse TRPC4 off-target activity of TRPC6 inhibitors, second screen | HEK293 TRPC4/MOR, membrane potential dye fluorescence; channel activated by saturating DAMGO dose | inhibition, % at 10 µM | AID 2776 | 42% of 920 active | shares compounds with TRPC6 inh;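 active = compounds whose fluorescence signal differed from control wells by over 3 SD, either direction, in both duplicate plates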
TRPC4 spec: mouse TRPC4 modulation by TRPC6 hits, confirmation, selectivity assay for TRPC6 inhibitor project, cell-based, HEK293 TRPC4/mu-opioid, membrane potential dye; shares compounds with TRPC6 inh; membrane potential fluorescence; activity change, negative = inhibition, % at 10 µM; 61% of 920 active;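 active = rise or fall in signal beyond 3 SD of buffer-only wells in both replicate plates, either sign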;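 also: integrated kinetic ratio of fluorescence range over baseline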
HEK293 MPD ctr 2-1: nonspecific membrane potential effects, parental HEK293, confirmation, counter-screen for TRPC6 inhibitor project, cell-based, second counter screen. 31% of 920 active. shares compounds with TRPC6 inh. signal change vs control, % at 10 µM. parental HEK293 membrane potential dye fluorescence; maximal acetylcholine challenge after compound addition;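 active = membrane potential signal moving either way by over 3 SD of the maximum-effect control, in both duplicate plates, meaning non-specific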
HEK293 MPD ctr-1: membrane potential modulation in parental HEK293, confirmation, counter-screen for TRPC6 inhibitor project, cell-based; shares compounds with TRPC6 inh; parental HEK293 membrane potential dye fluorescence; membrane potential signal change, % at 10 µM; 60% of 920 active;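 active = membrane potential signal shifting up or down by more than 3 SD of buffer-only wells, on both duplicate plates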
HEK293 MPD ctr-2: parental HEK293 membrane potential modulation, confirmation, counter-screen for TRPC6 modulator project, cell-based | shares compounds with TRPC6 inh | membrane potential dye fluorescence | membrane potential signal change, % at 10 µM | 51% of 2,400 active | AID 488924, 2010;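 active = membrane potential signal moves up or down beyond 5 SD from buffer-only wells, on both duplicate plates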
HEK293 MPD ctr 2-2: second counter-screen for TRPC6 modulators: effect in parental HEK293 cells; membrane potential dye fluorescence; after compound, maximal acetylcholine stimulation; 14% of 2,400 active; shares compounds with TRPC6 inh; AID 488926; inhibition, % at 10 µM;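 active = membrane potential signal drops by more than 5 SD from the mean control signal, in both duplicate plates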;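 also: plate controls were acetylcholine ECmax control wells for no effect and buffer only wells for full effect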
TRPC4 ctr mod: TRPC4 modulation by TRPC6 hit compounds, confirmation, selectivity assay for TRPC6 modulator project, cell-based, HEK293 TRPC4/mu-opioid, membrane potential dye, mouse; 69% of 2,400 active; percent change from control (negative = decrease, positive = increase), % at 10 µM; membrane potential fluorescence; shares compounds with TRPC6 inh;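 active = membrane potential signal moved up or down beyond 5 SD of buffer control wells, in both duplicate plates, actives on both sides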;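 also: plate controls were assay buffer wells for no effect and DAMGO maximal-effect wells for full effect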
TRPC4/MOR inh 2: second selectivity test of TRPC6 modulators against mouse TRPC4; shares compounds with TRPC6 inh; HEK293 TRPC4/mu-opioid, membrane potential dye fluorescence; stimulated with maximal-effect DAMGO; inhibition, % at 10 µM; 55% of 2,400 active; AID 488928;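 active = drop in membrane potential signal beyond 5 SD of the control wells in both duplicate plates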;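 also: TRPC4 counter screen for TRPC6 hits run under conditions tuned for TRPC6 not TRPC4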
TRPC6 inh conf: mouse TRPC6 channel inhibitors, confirmation, HEK293 cells, membrane potential dye, duplicate. shares compounds with TRPC6 inh. ACh-evoked depolarization. inhibition, % at 10 µM. 43% of 3,300 active. AID 488960, 2010;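 active = fluorescence ratio falls more than 5 SD below the full-stimulation control mean, in both duplicate runs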;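 also: integrated fluorescence ratio of peak minus minimum over baseline after agonist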
TRPC6 act conf: mouse TRPC6 channel activators, confirmation, HEK293 cells, membrane potential dye, duplicate; activation, % at 10 µM; HEK293-TRPC6 membrane potential dye fluorescence, FDSS; 11% of 2,800 active; shares compounds with TRPC6 inh;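 active = ratio signal rise beyond 5 SD above unstimulated control wells' mean, seen in both duplicate runs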;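 also: plate controls were buffer EC0 wells for no effect and acetylcholine ECmax response for full effect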
Starred values were filed as active, the others as inactive.

N#C/C(=C\c1c(N2CCCCC2)nc2ccccn2c1=O)S(=O)(=O)c1ccccc1 was read as TRPC6 activator inactive, Platelet DG rel -11, TRPC6 inh -5.3*, TRPC4 PAM inactive, TRPC4 agonist inactive, TRPC4 block inactive, HEK293 MPD ctr-2 inactive, HEK293 MPD ctr 2-2 inactive, TRPC4 ctr mod -14%*, TRPC4/MOR inh 2 48%*, TRPC6 inh conf inactive and TRPC6 act conf inactive.
Screening COC(=O)C(C(=O)OC)C(C[N+](=O)[O-])c1ccc(O)c(OC)c1 (stereo unspecified) returned TRPC6 activator inactive, Platelet DG rel 14, TRPC6 inh inactive, TRPC4 PAM inactive, TRPC4 agonist inactive and TRPC4 block inactive.
`O=c1c2c3c(sc2nc(N2CCNCC2)n1-c1cccc(Cl)c1)CCCCC3` gave TRPC6 activator inactive, Platelet DG rel 9, TRPC6 inh -7.2*, TRPC4 PAM inactive, TRPC4 agonist inactive, TRPC4 block inactive, TRPC4 spec 2 60%*, TRPC4 spec inactive, HEK293 MPD ctr 2-1 inactive, HEK293 MPD ctr-1 inactive, TRPC6 inh conf 60%* and TRPC6 act conf inactive.
CCNC(=O)NC1c2ccccc2CSc2ccccc21 (stereo unspecified) was read as TRPC6 activator inactive, Platelet DG rel -14, TRPC6 inh inactive, TRPC4 PAM inactive, TRPC4 agonist inactive and TRPC4 block inactive.
For Cc1ccc(NC(=O)C(=O)NNC(=O)c2cccs2)cc1 the results were TRPC6 activator inactive, Platelet DG rel -1, TRPC6 inh inactive, TRPC4 PAM inactive, TRPC4 agonist inactive and TRPC4 block inactive.
`Cc1ccc2nc3ccc(N4CCCC4)nn3c(=O)c2c1` gave TRPC6 activator inactive, Platelet DG rel -3, TRPC6 inh -6.9*, TRPC4 PAM inactive, TRPC4 agonist inactive, TRPC4 block inactive, TRPC4 spec 2 inactive, TRPC4 spec -25%*, HEK293 MPD ctr 2-1 42%*, HEK293 MPD ctr-1 -324%*, TRPC6 inh conf inactive and TRPC6 act conf inactive.
Screening CCNC(=O)NC(=O)C(C)OC(=O)CNS(=O)(=O)c1c(Cl)cc(Br)cc1Cl (stereo unspecified) returned TRPC6 activator inactive, Platelet DG rel 4, TRPC6 inh inactive, TRPC4 PAM inactive, TRPC4 agonist inactive and TRPC4 block inactive.
`COc1cccc2c(Nc3ccccc3C)cc(C)nc12` gave TRPC6 activator inactive, Platelet DG rel 8, TRPC6 inh inactive, TRPC4 PAM inactive, TRPC4 agonist inactive and TRPC4 block inactive.
Screening CCN(CC)C(=O)N1c2ccccc2CC(N(CC)CC)c2ccccc21 (stereo unspecified) returned TRPC6 activator inactive, Platelet DG rel 4, TRPC6 inh -5.2*, TRPC4 PAM inactive, TRPC4 agonist inactive, TRPC4 block inactive, HEK293 MPD ctr-2 220%*, HEK293 MPD ctr 2-2 inactive, TRPC4 ctr mod 39%*, TRPC4/MOR inh 2 inactive and TRPC6 inh conf inactive.
Screening O=C(COC(=O)c1cccnc1Nc1cccc(C(F)(F)F)c1)NC1CCS(=O)(=O)C1 (stereo unspecified) returned TRPC6 activator inactive, Platelet DG rel 3, TRPC6 inh inactive, TRPC4 PAM inactive, TRPC4 agonist inactive and TRPC4 block inactive.
For Cc1ccc(-c2nc3ccccn3c2NCc2ccc3c(c2)OCO3)cc1 the results were TRPC6 activator inactive, Platelet DG rel -1, TRPC6 inh -5.5*, TRPC4 PAM inactive, TRPC4 agonist inactive, TRPC4 block inactive, HEK293 MPD ctr-2 inactive, HEK293 MPD ctr 2-2 inactive, TRPC4 ctr mod -19%*, TRPC4/MOR inh 2 69%*, TRPC6 inh conf 44%* and TRPC6 act conf inactive.
Screening N#Cc1nc(/C=C/c2ccccc2)oc1NCCCN1CCOCC1 returned TRPC6 activator inactive, Platelet DG rel -1, TRPC6 inh -7.1*, TRPC4 PAM inactive, TRPC4 agonist inactive, TRPC4 block inactive, TRPC4 spec 2 inactive, TRPC4 spec inactive, HEK293 MPD ctr 2-1 inactive, HEK293 MPD ctr-1 inactive, TRPC6 inh conf inactive and TRPC6 act conf inactive.
